Bioassay records (PubChem)
This is a sample that favours compounds with a hit; in the whole collection about 1.3% have one here.
Xi reactivation = activators of X-chromosome reactivation in mouse fibroblasts. activation, % at 7.58 µM. AID 743238. 360,000 tested, 0.055% active. XiGFP mouse fibroblasts, % GFP-positive cells imaging, 3 d; cells co-treated with 5-aza-dC sensitizer; scaled so ellipticine positive control = 100%;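 active = mean normalized replicate activation at least 10% and every replicate at or above 10%; inconclusive = only one of the two criteria met; inactive = mean below 10% and not all replicates reach 10%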;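 note: 0% = median of on-plate neutral control wells and 100% = ellipticine 6 µM median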
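assay system = SV40-immortalized XiGFP fibroblast cells, line 68-5-11 | buffer or medium = DMEM plus 5-aza-dC sensitizer | doses = single-point pinned compound dosing | times = 3-day compound exposure, then 15 min fixation at room temperature | benchmarks = positive control ellipticine, 6 µM final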
RAD54 inh = inhibitors of human RAD54 branch migration; RAD54 Holliday junction branch migration, FAM/BHQ fluorescence; inhibition, % at 10.4 µM; 360,000 tested, 0.14% active;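 active = mean normalized replicate activity at least 40 and at least half of replicates scoring 40 or more; inconclusive = only one of the two criteria met; inactive = mean below 40 and under half of replicates reaching 40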;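 note: 0% = median of neutral control wells and 100% = median of positive control wells; inhibitors cause a drop in the FAM fluorescence signal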
CASP6 VEID inh = blocks human caspase-6 cleavage activity. P55212. purified caspase-6, Z-VEID-R110 cleavage fluorescence. inhibition, % at 12.5 µM. 350,000 tested, 0.53% active. AID 686996;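 active = mean inhibition across replicates at least about 35%, with every replicate also reaching that limit, limit read from the data; inconclusive = only one of the two criteria met; inactive = neither criterion met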;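 note: 0% = median of neutral control wells and 100% = no fluorescence left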
MLL AF4-AF9 inh = blocks AF4 peptide binding to human AF9; P42568; AlphaScreen, biotin-AF4 peptide binding to FLAG-AF9; inhibition, % at 10 µM; 350,000 tested, 0.47% active;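 active = every replicate reaching a set inhibition limit, whatever the replicate mean, cut at about 25% in these data; inconclusive = mean inhibition reaches that limit but some replicates miss it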;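 note: 0% = plate neutral control median and 100% = total signal loss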
Target sequence (P42568 whole entry, looked up): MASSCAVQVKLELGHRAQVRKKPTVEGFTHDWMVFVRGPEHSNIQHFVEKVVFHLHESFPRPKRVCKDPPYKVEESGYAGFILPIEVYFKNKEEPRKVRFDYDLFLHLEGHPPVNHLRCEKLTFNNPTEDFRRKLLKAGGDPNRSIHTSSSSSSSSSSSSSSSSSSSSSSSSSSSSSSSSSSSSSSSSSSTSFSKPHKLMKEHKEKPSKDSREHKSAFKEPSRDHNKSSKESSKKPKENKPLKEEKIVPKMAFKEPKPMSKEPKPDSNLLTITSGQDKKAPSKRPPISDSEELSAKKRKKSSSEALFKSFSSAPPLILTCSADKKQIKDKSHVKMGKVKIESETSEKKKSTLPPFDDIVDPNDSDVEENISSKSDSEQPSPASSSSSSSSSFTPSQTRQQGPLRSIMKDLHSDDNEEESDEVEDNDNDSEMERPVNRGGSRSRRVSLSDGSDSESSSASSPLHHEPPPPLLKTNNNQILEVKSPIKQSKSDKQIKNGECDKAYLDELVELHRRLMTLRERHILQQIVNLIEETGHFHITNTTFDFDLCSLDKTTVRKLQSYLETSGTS
RAD52 anneal inh = inhibitors of human RAD52 DNA annealing | P43351 | recombinant RAD52 DNA annealing, FRET fluorescence | inhibition, % at 18.7 µM | 360,000 tested, 0.46% active | AID 651710;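 active = every replicate showing at least 50% inhibition; inconclusive = mean inhibition at least 50% but not in every replicate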
S100A4 inh HTS = S100A4-myosin IIA interaction inhibition; P26447; S100A4/TAMRA-MyoIIA peptide fluorescence polarization; inhibition, % at 10.7 µM; 360,000 tested, 0.14% active;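 active = mean inhibition of at least 70% across replicates, with every replicate also reaching that level; inconclusive = mean inhibition reaches 70% but some replicates fall short; inactive = mean inhibition below 70%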
Target sequence (P26447 whole entry, looked up): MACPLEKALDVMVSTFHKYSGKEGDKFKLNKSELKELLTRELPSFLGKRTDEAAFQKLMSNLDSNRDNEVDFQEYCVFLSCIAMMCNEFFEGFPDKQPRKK
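Compound dosing: one dose per compound; test system: human S100A4 monomer with TAMRA-labelled myosin IIA peptide; probe or stimulus: TAMRA-labelled myosin IIA heavy-chain peptide probe, 5 nM; medium: HEPES buffer with Ca2+, pH 7.2; schedule: 5 min incubation before reading; benchmarks: neutral control DMSO, positive control TFP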
Rad54 DNA ctr = binds DNA, flagging false Rad54 inhibitor hits; AC50, µM (series often up to 35 µM), for inactives: at the highest dose activity change, negative = DNA binding; 460 tested, 8% active; shares compounds with RAD54 inh; Acridine orange-DNA displacement, fluorescence polarization, 20 min; AID 651673;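 active = signal drop giving an AC50 within twice the top valid tested concentration of each sample, actives reach about 35 µM in these data; inactive = activity opposite to expected, plus the rest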;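 note: polarization loss reports compound binding to salmon sperm DNA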
DNA binder FP = DNA binding artifact in RAD52 counter-screen | Salmon sperm DNA/acridine orange FP displacement | 1,000 tested, 8% active | shares compounds with RAD52 anneal inh | AC50, µM;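 active = fitted half-maximal concentration for signal loss at or below twice the highest dose tested, in every separate run, actives reach about 64 µM in these data; inconclusive = runs disagree, or flat partial signal loss, or poor fit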
Starred values were filed as active, the others as inactive; i = inactive; ? = inconclusive; . = not tested or not shown.

SMILES	Xi reactivation	RAD54 inh	CASP6 VEID inh	MLL AF4-AF9 inh	RAD52 anneal inh	S100A4 inh HTS	Rad54 DNA ctr	DNA binder FP
Cc1c(OCC(=O)NC2CC(C)(C)NC(C)(C)C2)ccc2c1oc(=O)c1ccccc12	0.0	66.6*	-16.6	1.7	71.9*	-3.3	i	i
CCc1nc(NCCCn2ccnc2)c2oc3ccccc3c2n1	.	-0.3	.	.	.	.	.	.
CN(C)CCNC(=O)c1cccc(-c2cnc3c(NC=O)cc(-c4cccc(F)c4)cn23)c1	-0.1	?	-29.7	7.1	91.1*	30.8	-3.5%	i
CN1CCN(c2ccc(CNC(=O)C3Cc4c(-c5ccc(Cl)cc5)ccnc4O3)cc2)CC1 (stereo not given)	0.2	?	2.4	14.8	42.6	-2.4	-11.4%	.
COc1ccc(-c2nc(C(=O)NCCCN3CCOCC3)cc3c2[nH]c2ccccc23)cc1OC	.	93.8*	0.8	8.8	82.9*	0.9	-20.9%	i
CCOC(=O)c1cnc2c(C)cc(C)cc2c1NCCCN1CCOCC1	0.1	92.8*	-6.3	3.1	68.4*	-1.1	-21.9%	i
COc1ccc(N2CCN(CC(O)COC(c3ccccc3)c3ccccc3)CC2)cc1 (stereo not given)	0.0	-4.1	1.0	16.0	-9.4	-0.4	.	.
c1ccc2c(NCCc3c[nH]c4ccccc34)c3ccccc3nc2c1	0.0	92.8*	-3.0	43.7*	97.1*	15.7	35.6µM*	41.4µM*
c1c[nH]c(CN2CCN(Cc3ncc[nH]3)CC2)n1	-0.1	?	-259.5	27.7*	56.1*	-0.1	-10.7%	i
COc1ccc(-c2oc3ncnc(NCCCN(C)C)c3c2-c2ccc(OC)cc2)cc1	0.2	74.7*	-2.1	?	85.3*	-3.8	16.7%	i
Cc1ccc(S(=O)(=O)N[C@H]2CC[C@H](CCNC(=O)c3ccc4c(c3)OCO4)O[C@H]2CO)cc1	-0.1	-2.3	-5.8	-0.7	-11.7	1.2	.	.
CN1CCN(CC(=O)Nc2nc(-c3c[nH]c4ccccc34)cs2)CC1	0.2	92.9*	-46.8	?	95.5*	-4.0	-8.4%	i
C[C@H]1CN([C@@H](C)CO)C(=O)Cc2cc(NC(=O)C3CC3)ccc2O[C@H]1CN(C)Cc1ccncc1	-0.4	.	.	.	.	.	.	.
COc1ccc2oc3cc(NCCN(C)C)ccc3c(=O)c2c1	-0.1	86.2*	-6.4	-6.2	79.1*	-0.4	1.5%	i
Cc1ccc(S(=O)(=O)N(C)C)cc1NC(=O)CN1C(=O)NC2(CCCCCC2)C1=O	-0.1	-10.8	-65.1	2.9	-10.3	1.5	.	.
Cc1cc(N)n(-c2ccc(C)c(C)c2)n1	0.1	.	-1.3	1.6	-7.4	-4.4	.	.
CN(C)CCNc1cc(-c2ccncc2)nc2ccccc12	0.0	57.5*	-37.7	3.0	80.0*	-5.1	0.2%	i
O=C(CCl)N1N=C(c2cccs2)CC1c1ccco1 (stereo not given)	0.0	.	8.7	4.0	-187.7	4.0	.	.
COc1ccc(CN(C)C[C@H]2Oc3ccc(NC(=O)Nc4ccccc4)cc3CC(=O)N([C@H](C)CO)C[C@H]2C)cc1	0.0	1.9	-0.8	4.8	-11.7	4.0	.	.
CCOC(=O)c1cnc2ccc(OC)cc2c1Nc1ccc(N2CCN(C)CC2)cc1	0.1	71.8*	-24.5	41.1*	88.2*	3.8	3.7%	i
OCCN1CCN(c2ncnc3sc(-c4ccccc4)cc23)CC1	0.0	?	-5.3	0.9	42.4	-2.5	-21.2%	.
CN1CCN(CCCN2c3ccccc3Sc3ccc(S(=O)(=O)N(C)C)cc32)CC1	0.0	-2.4	-0.7	24.2	28.4	0.0	.	.
Oc1cccc(Nc2c3ccccc3nc3ccccc23)c1	0.3	57.3*	-1.4	0.2	81.8*	-10.0	30µM*	?
CCCCN(C)C(=O)c1cc2c(Cl)nc3ccccc3c2s1	0.2	-8.6	0.3	-3.1	-0.1	-1.2	.	.
Cc1cc(C(=O)COC(=O)c2ccc(F)cc2)c(C)n1C	0.1	-12.9	0.7	-12.2	-1.0	-4.4	.	.
SMILES	Xi reactivation	RAD54 inh	CASP6 VEID inh	MLL AF4-AF9 inh	RAD52 anneal inh	S100A4 inh HTS	Rad54 DNA ctr	DNA binder FP
O=C(NCCCN1CCCC1)c1cc2c(Cl)nc3ccccc3c2s1	1.0	?	-33.4	8.7	63.1*	0.8	-21.8%	42.3µM*
CCOc1ccc(NC2=CC(=O)C(=O)c3ccccc32)cc1	0.5	.	0.9	1.6	-3.3	-0.6	.	.
O=C(C[C@@H]1C[C@@H]2c3cc(NC(=O)C4CCC4)ccc3O[C@@H]2[C@@H](CO)O1)NCCc1ccccc1	0.0	-2.2	0.8	2.4	-0.4	-10.8	.	.
Cc1c(OCC(=O)NC2CC(C)(C)NC(C)(C)C2)ccc2c3c(c(=O)oc12)CCC3	0.2	13.6	-1.9	-2.0	-0.7	-2.8	.	.
CN(C)CCCNc1c2c(nc3ccccc13)CCC2	0.4	66.9*	-111.8	8.3	78.2*	-1.8	-17.4%	i
Cc1cccc(-c2nc(NCCCN(C)C)c3ccccc3n2)c1	0.0	82.2*	-152.3	13.4	83.6*	31.3	-20.9%	i
CN(C)CCNC(=O)c1c(NC(=O)c2ccccc2)sc2c1CCCC2	0.0	58.0*	-4.7	9.9	53.0*	-8.1	-6.6%	i
C[C@@H]1CN([C@@H](C)CO)C(=O)Cc2cc(NC(=O)Nc3ccc4c(c3)OCO4)ccc2O[C@@H]1CN(C)CC1CC1	0.5	-4.9	-0.7	10.6	16.9	0.1	.	.
CN(C)CCCNc1ncnc2sc(-c3ccccc3)cc12	0.1	64.4*	-26.4	12.5	67.7*	1.9	-18.2%	?
COc1ccc(CCNc2c3ccccc3nc3ccccc23)cc1OC	-0.1	100.4*	-3.8	8.0	83.4*	-0.2	-12.5%	i
C[C@@H]1CN([C@@H](C)CO)S(=O)(=O)c2ccc(-c3cccnc3)cc2O[C@@H]1CN(C)C(=O)C1CCC1	0.0	3.7	0.7	2.6	1.8	2.4	.	.
CC(=O)Nc1cc(-c2cccc(C(=O)NCCN(C)C)c2)cn2c(-c3ccccc3)cnc12	0.0	64.3*	-8.3	-7.7	90.1*	-4.9	4.3%	i
